pIC50: −log10 of the molar value. The source made the active and inactive calls. The calls are words filed in the database; no cut-off is given here.
Columns and labels:
MCF7 [1] = assay: Induction of apoptosis in human MCF7 cells assessed as necrotic cells at 4 uM after 48 hrs by annexin V staining-based flow cytometric analysis (reference value: 5.65%); type: functional
Mus musculus [2] = assay: Tmax in mouse at 10 mg/kg, po after 5 mins to 24 hrs by LC-MS/MS analysis; settings: in vivo
MCF7 [3] = assay: Induction of phenotypic changes in human MCF7 cells assessed as distortion at 4 uM after 24 hrs by inverted light microscopic method; type: functional, cell-based
Outline: (§1)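 MCF-7 cells were incubated 24 h with 2, 4 or 8 µM compound, with an untreated group as control. Cell morphology (distortion, blebbing, shrinkage, rounding, necrosis) was examined under an inverted light microscope at ×200.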

Mus musculus [4] = assay: AUC in mouse at 10 mg/kg, iv after 2 mins to 24 hrs by LC-MS/MS analysis; settings: in vivo
Mus musculus [5] = assay: Cmax in mouse at 10 mg/kg, po after 5 mins to 24 hrs by LC-MS/MS analysis; settings: in vivo
[6] = target: T1, Histone-lysine N-methyltransferase EHMT2 (Homo sapiens) (UniProt Q96KQ7); assay: Inhibition of G9a in human MCF7 cells assessed as decrease in dimethylation level of H3K9 at […] after 48 hrs by Western blot method; type: cell-based
T1 sequence (whole entry): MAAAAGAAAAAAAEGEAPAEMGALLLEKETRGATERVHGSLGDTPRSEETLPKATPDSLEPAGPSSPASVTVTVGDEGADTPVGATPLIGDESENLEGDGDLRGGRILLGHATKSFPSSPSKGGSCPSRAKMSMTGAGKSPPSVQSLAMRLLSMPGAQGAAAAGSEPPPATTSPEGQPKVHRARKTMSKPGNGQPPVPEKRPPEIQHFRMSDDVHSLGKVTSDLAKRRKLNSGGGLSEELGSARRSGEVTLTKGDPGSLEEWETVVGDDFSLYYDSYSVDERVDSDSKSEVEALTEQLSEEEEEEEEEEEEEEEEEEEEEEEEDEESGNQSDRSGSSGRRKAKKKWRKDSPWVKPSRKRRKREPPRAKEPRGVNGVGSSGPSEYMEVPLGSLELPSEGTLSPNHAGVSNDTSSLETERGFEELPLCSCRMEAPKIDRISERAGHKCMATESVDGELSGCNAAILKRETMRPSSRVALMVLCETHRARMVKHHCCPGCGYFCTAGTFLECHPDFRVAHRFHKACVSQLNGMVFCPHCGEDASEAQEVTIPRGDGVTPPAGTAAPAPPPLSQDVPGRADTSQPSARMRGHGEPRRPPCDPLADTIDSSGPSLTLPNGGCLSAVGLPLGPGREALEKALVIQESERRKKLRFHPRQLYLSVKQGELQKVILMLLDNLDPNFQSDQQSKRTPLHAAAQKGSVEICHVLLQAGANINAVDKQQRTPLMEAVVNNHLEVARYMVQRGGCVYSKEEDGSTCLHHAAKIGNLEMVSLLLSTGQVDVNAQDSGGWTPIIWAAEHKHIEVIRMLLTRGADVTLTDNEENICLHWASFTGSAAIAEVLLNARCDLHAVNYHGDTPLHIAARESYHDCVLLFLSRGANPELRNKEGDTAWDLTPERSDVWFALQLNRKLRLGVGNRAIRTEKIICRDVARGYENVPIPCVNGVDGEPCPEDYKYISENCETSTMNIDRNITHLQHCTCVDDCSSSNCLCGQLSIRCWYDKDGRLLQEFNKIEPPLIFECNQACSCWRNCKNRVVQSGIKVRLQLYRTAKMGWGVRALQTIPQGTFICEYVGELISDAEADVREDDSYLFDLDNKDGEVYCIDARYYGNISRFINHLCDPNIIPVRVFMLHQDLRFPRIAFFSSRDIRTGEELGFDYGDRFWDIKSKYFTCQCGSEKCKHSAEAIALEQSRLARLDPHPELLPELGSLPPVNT

[7] = target: T2, Histone-lysine N-methyltransferase EHMT2 (Homo sapiens, UniProt Q96KQ7); assay: Inhibition of G9a (unknown origin) using biotinylated-histone H3 (1 to 21 residues)/S-adenosyl-methionine as substrate/methyl donor after 3 hrs by AlphaScreen assay
T2 sequence (Q96KQ7 whole entry): T1 sequence (whole entry)
Outline: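 AlphaScreen G9a assay. Compounds were first screened at 10 µM. IC50 came from concentration-response curves of ten escalating concentrations (0.1 nM–10 µM), using two independent experiments, reported as mean ± SD.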

Mus musculus [8] = assay: Half life in mouse at 10 mg/kg, iv after 2 mins to 24 hrs by LC-MS/MS analysis; settings: in vivo
MCF7 [9] = assay: Induction of apoptosis in human MCF7 cells assessed as appearance of apoptotic bodies after 24 hrs by Hoechst 33258 staining-based fluorescence microscopy; type: functional, cell-based
Mus musculus [10] = assay: Oral bioavailability in mouse at 10 mg/kg after 5 mins to 24 hrs by LC-MS/MS analysis; settings: in vivo
MCF7 [11] = assay: Induction of phenotypic changes in human MCF7 cells at 2 uM after 24 hrs by inverted light microscopic method; type: functional, cell-based; outline: as §1
[12] = Antiproliferative activity against human HCT116 cells assessed as inhibition of cell viability after 72 hrs by MTT assay; type: functional, cell-based; settings: HCT-116, 72 h
MCF7 [13] = assay: Induction of apoptosis in human MCF7 cells assessed as early apoptotic cells at 2 uM after 48 hrs by annexin V staining-based flow cytometric analysis (reference value: 0.5%); type: functional
MCF7 [14] = assay: Induction of apoptosis in human MCF7 cells assessed as late apoptotic cells at 4 uM after 48 hrs by annexin V staining-based flow cytometric analysis (reference value: 11%); type: functional
MCF7 [15] = assay: Induction of apoptosis in human MCF7 cells assessed as late apoptotic cells at 2 uM after 48 hrs by annexin V staining-based flow cytometric analysis (reference value: 11%); type: functional

O=C1c2ccccc2-c2onc3c(N4CCCCC4)cc(NCCN4CCCC4)c1c23
Activity (MCF7 [1]): 3.1% | Tmax (Mus musculus [2]): 6.7 h | Activity (MCF7 [3]): Active | AUC (Mus musculus [4]): 1300 ng·h/mL | Cmax (Mus musculus [5]): 70.7 ng/mL | inhibition [6]: Active | pIC50 [7]: 5.66 | half-life (Mus musculus [8]): 6.9 h | Activity (MCF7 [9]): Dose-dependent effect | bioavailability (Mus musculus [10]): 55.5% | Activity (MCF7 [11]): Active | pIC50 [12]: 5.50 | Activity (MCF7 [13]): 0.3% | Activity (MCF7 [14]): 26.05% | Activity (MCF7 [15]): 18.25%

Reference: ChEMBL document CHEMBL3856284, “Discovery, design and synthesis of 6H-anthra[1,9-cd]isoxazol-6-one scaffold as G9a inhibitor through a combination of shape-based virtual screening and structure-based molecular modification” (Bioorg Med Chem, 2016)
